The structures appear in SMILES notation. The source made the active and inactive calls. The rule behind the calls is not given here.

What is called IC50 is the concentration at which inhibition is half-maximal. Usually half-life stands for the time in which the quantity being followed falls by half.

The nature of data set [1]: Inhibition of human PI3K p110alpha H1047R mutant/p85alpha using PIP2 as substrate incubated for 30 mins in presence of ATP by HTRF assay.
For data set [2], the target named is Serine/threonine-protein kinase mTOR (Homo sapiens, UniProt P42345). In words: Inhibition of human full length recombinant mTOR in presence of [gamma33P-ATP] by radiometric scintillation counting analysis.
The species named for data set [3] is Homo sapiens. In words: Selectivity index, ratio of IC50 for human PI3K p110beta/p85alpha to IC50 for human PI3Kalpha by HTRF assay. In outline: (§1)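 The PI3K isoforms were assayed with an HTRF kit. Each enzyme was incubated in assay buffer containing 10 μM PIP2, and the reaction was started with ATP and run 30 min at room temperature. Stop solution and detection mix were then added and light emission was read. IC50 values were averages of at least 3 separate determinations, and each index is the ratio of IC50 values.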
In general terms: In TR-FRET formats the signal depends on donor and acceptor labels being close together.

Data set [4] deals with MCF7. Kind of data set: Antiproliferative activity against human MCF7 cells assessed as reduction in cell viability after 72 hrs by sulforhodamine B assay. Format: functional, cell-based. To be noted: MCF7, 72 h. An outline of the steps: (§2)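 SRB assay. Exponentially growing cells seeded at 3000–5000/well, compounds added serially diluted after 24 h, cultured 72 h. Cells fixed with 10% TCA, stained with SRB, dye dissolved in 10 mM Tris-HCl, absorbance read at 560 nm. Inhibition = (ODcontrol − ODtreated)/ODcontrol × 100%. IC50 is the mean of at least three independent tests.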
Background: The SRB assay estimates cell density from bound dye.

Data set [5] can be described thus: Metabolic stability in Beagle dog hepatocytes assessed as intrinsic clearance. Format: ADME, cell-based, Canis lupus familiaris, Hepatocyte. To be noted: read-out: CLH.
Data set [6] is described as follows: Toxicity in BALB/cA nude mouse xenografted with human SK-OV-3 cells assessed as blood glucose level at 5 to 20 mg/kg, po administered once a day for 18 days by glucose meter analysis. Format: organism-based. The conditions noted are these: in vivo, 432 h, dose 5-20 mg/kg/day, time 18 day. An outline of the steps: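 Female BALB/cA nude mice, 4–5 weeks old, carried s.c. SKOV-3 xenograft fragments. They were dosed orally once daily for 18 days with vehicle or compound, then fasted 6 h and given glucose orally at 2 g/kg. Blood was sampled at set times up to 2 h, and glucose was measured with a blood glucose meter.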
(In general: Xenograft models place foreign cells or tissue in a host animal.)

Data set [7] deals with ZR-75-1. In words: Antiproliferative activity against human ZR-75-1 cells assessed as reduction in cell viability after 72 hrs by sulforhodamine B assay. It is filed as functional, cell-based. To be noted: ZR-75-1, 72 h. An outline of the steps:
as §2

For data set [8], the target named is T1, Phosphatidylinositol 4,5-bisphosphate 3-kinase catalytic subunit alpha isoform (Homo sapiens, UniProt P42336). In words: Inhibition of PI3Kalpha in human U87MG cells assessed as reduction in rhIGF1-stimulated AKT phosphorylation at Ser473 treated for 1 hr followed by incubation with IGF1 for 10 mins by western blot analysis. The conditions noted are these: U-87 MG, dose 0.01-1 µM, time 70.0 min. Format: cell-based. An outline of the steps:
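U87MG or Rh30 cells held 24 h in serum-free medium, exposed to compound for 1 h, then stimulated with 50 ng/ml IGF-I for 10 min. Lysates blotted for Akt, pAkt T308 and pAkt S473.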

In data set [9] the test system is Mus musculus. In words: In vivo inhibition of PI3Kalpha in BALB/cA nude mouse xenografted with human SK-OV-3 cells assessed as reduction in AKT phosphorylation at Ser473 residue in tumor at 5 mg/kg, po measured after 2 hrs by Western blot analysis. It is filed as functional, organism-based. An outline of the steps: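 Nude mice carrying SKOV-3 xenografts of 200 mm³ got a single oral 5 mg/kg dose. Tumors were collected at 0, 2, 4 or 8 h, homogenized, and pAkt S473 probed by Western blot.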

Data set [10] concerns the target PI3K p110 beta/p85 alpha (Homo sapiens, UniProt P42338). In words: Inhibition of human PI3K p110beta/p85alpha using PIP2 as substrate incubated for 30 mins in presence of ATP measured after 30 mins by HTRF assay.
The species named for data set [11] is Homo sapiens. Kind of data set: Selectivity index, ratio of IC50 for human PI3Kgamma R459Q mutant to IC50 for human PI3Kalpha by HTRF assay. An outline of the steps:
as §1

Data set [12] concerns SK-OV-3. Kind of data set: Antitumor activity against human SK-OV-3 cells xenografted in BALB/cA nude mouse assessed as tumor growth at 20 mg/kg, po administered once a day for 21 days and measured twice per week. It is filed as functional. To be noted: dose 20 mg/kg/day; time 21 day. An outline of the steps:
(§3)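 Female BALB/cA nude mice, 4–5 weeks old. SKOV-3 xenografts passaged once in vivo, then 1.5 mm³ fragments implanted s.c. in the right flank by trocar. At about 100 mm³ mice were randomized to vehicle or drug given orally once daily. Tumor size and body weight measured twice weekly; V = length × width²/2.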

Data set [13] is described as follows: Metabolic stability in rat hepatocytes assessed as intrinsic clearance. It is filed as ADME, cell-based, Hepatocyte. The conditions noted are these: read-out: CLH.
In data set [14] the test system is SK-OV-3. Kind of data set: Antitumor activity against human SK-OV-3 cells xenografted in BALB/cA nude mouse assessed as tumor growth at 5 mg/kg, po administered once a day for 21 days and measured twice per week. It is filed as functional. To be noted: dose 5 mg/kg/day; time 21 day. In outline:
as §3

Data set [15] is described as follows: Metabolic stability in rat hepatocytes assessed as half life. Format: ADME, cell-based, Hepatocyte.
A short description of data set [16]: Metabolic stability in cynomolgus monkey hepatocytes assessed as intrinsic clearance. It is filed as ADME, cell-based, Macaca fascicularis, Hepatocyte. The conditions noted are these: read-out: CLH.
Data set [17] addresses PI3-kinase p110-delta/p85-alpha (Homo sapiens, UniProt O00329). Kind of data set: Inhibition of human PI3K p110delta/p85alpha using PIP2 as substrate in presence of ATP measured after 30 mins by HTRF assay.
A short description of data set [18]: Inhibition of human PI3Kgamma R459Q mutant using PIP2 as substrate in presence of ATP measured after 30 mins by HTRF assay.
Data set [19] addresses T1, Phosphatidylinositol 4,5-bisphosphate 3-kinase catalytic subunit alpha isoform. In words: Inhibition of PI3Kalpha (unknown origin) transfected in human Rh30 cells assessed as reduction in AKT phosphorylation at Ser473 at 14 nM by western blot analysis. It is filed as cell-based. In outline: (§4)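 Rh30 cells ectopically expressing membrane-anchored, N-terminally myristoylated, constitutively active p110α, β, γ or δ. Akt phosphorylation assessed by Western blot; lysates made in RIPA buffer, equal protein heated at 95 °C for 10 min in SDS loading buffer.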

The target of data set [20] is Voltage-gated inwardly rectifying potassium channel KCNH2 (Homo sapiens, UniProt Q12809). In words: Inhibition of human ERG expressed in CHO cells at holding potential of -80 mV by patch clamp assay. Format: cell-based. An outline of the steps: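 Patch clamp on CHO cells stably expressing hERG, at room temperature. External solution (mM): 145 NaCl, 5 KCl, 2 CaCl2, 1 MgCl2, 10 HEPES, 10 glucose, pH 7.4. Pipette solution: 140 KCl, 1 MgCl2, 0.1 CaCl2, 5 EGTA, 10 HEPES, pH 7.3. Pipettes 3–5 MΩ; peak hERG current amplitude measured.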

Data set [21] in a line: Inhibition of human PI3K p110alpha E545K mutant/p85alpha using PIP2 as substrate incubated for 30 mins in presence of ATP by HTRF assay.
For data set [22], the target named is Phosphatidylinositol 4,5-bisphosphate 3-kinase catalytic subunit beta isoform (Homo sapiens) (UniProt P42338). Kind of data set: Inhibition of PI3Kbeta (unknown origin) transfected in human Rh30 cells assessed as reduction in AKT phosphorylation at Ser473 residue at 10XIC50 by western blot analysis. Format: cell-based. In outline: as §4

T1 sequence (P42336 whole entry, canonical isoform): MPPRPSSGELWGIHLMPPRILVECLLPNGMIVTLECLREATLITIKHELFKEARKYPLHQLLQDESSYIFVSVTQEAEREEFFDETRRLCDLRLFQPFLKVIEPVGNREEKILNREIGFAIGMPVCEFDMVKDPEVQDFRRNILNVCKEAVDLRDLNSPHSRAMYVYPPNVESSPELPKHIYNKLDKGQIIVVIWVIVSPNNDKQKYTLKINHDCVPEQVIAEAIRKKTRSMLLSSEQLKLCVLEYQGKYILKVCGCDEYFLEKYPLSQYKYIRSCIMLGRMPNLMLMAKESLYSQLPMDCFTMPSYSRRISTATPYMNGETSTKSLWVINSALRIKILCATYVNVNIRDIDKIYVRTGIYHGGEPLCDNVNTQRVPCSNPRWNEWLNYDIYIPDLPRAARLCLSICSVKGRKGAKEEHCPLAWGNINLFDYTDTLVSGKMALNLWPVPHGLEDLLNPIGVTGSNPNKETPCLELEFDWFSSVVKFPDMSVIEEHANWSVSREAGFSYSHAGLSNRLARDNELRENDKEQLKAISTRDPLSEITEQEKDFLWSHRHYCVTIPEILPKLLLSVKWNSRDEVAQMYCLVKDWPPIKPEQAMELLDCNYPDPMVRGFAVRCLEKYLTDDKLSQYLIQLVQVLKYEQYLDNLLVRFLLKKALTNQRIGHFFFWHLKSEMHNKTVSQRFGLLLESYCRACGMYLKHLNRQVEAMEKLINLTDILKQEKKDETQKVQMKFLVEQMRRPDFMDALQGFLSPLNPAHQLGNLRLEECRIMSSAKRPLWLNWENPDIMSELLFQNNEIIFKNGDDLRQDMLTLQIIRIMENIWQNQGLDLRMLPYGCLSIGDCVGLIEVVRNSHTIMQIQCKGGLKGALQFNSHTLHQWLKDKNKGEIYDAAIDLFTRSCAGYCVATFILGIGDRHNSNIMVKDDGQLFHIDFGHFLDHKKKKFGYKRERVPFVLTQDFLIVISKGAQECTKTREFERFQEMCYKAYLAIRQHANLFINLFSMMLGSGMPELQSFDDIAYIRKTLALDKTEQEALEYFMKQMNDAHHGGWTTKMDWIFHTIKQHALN
Chain of Voltage-gated inwardly rectifying potassium channel KCNH2 (Q12809 whole entry): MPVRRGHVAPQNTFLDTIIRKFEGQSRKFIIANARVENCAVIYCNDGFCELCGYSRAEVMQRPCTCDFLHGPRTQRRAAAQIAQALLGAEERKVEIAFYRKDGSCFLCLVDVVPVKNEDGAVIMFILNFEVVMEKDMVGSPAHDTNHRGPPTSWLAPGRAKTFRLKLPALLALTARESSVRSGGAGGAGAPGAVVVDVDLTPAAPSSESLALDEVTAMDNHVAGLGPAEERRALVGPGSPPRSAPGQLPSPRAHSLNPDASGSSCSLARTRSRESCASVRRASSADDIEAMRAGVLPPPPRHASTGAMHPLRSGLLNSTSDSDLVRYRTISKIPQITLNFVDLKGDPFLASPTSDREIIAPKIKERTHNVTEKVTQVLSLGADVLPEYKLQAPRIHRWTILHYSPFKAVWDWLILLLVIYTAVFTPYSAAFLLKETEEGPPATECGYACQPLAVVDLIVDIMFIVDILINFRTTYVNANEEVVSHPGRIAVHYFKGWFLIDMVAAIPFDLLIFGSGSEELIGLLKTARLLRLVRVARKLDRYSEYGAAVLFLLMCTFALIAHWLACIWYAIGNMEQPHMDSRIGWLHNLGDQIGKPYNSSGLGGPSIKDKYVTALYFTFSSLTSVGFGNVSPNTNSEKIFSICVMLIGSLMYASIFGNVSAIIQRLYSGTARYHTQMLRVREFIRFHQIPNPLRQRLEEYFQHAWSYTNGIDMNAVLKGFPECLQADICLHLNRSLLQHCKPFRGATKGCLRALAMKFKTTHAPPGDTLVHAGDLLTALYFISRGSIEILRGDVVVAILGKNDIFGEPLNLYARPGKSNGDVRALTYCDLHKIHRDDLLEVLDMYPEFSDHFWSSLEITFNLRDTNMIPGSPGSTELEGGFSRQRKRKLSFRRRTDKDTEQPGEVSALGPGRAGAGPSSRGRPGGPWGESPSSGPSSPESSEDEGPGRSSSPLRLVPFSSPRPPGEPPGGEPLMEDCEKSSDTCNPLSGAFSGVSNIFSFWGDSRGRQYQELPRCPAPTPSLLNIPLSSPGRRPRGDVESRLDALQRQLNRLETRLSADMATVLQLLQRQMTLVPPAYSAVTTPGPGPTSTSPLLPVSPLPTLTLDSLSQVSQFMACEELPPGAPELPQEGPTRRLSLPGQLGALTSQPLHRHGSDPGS
Chain of PI3K p110 beta/p85 alpha (P27986 whole entry): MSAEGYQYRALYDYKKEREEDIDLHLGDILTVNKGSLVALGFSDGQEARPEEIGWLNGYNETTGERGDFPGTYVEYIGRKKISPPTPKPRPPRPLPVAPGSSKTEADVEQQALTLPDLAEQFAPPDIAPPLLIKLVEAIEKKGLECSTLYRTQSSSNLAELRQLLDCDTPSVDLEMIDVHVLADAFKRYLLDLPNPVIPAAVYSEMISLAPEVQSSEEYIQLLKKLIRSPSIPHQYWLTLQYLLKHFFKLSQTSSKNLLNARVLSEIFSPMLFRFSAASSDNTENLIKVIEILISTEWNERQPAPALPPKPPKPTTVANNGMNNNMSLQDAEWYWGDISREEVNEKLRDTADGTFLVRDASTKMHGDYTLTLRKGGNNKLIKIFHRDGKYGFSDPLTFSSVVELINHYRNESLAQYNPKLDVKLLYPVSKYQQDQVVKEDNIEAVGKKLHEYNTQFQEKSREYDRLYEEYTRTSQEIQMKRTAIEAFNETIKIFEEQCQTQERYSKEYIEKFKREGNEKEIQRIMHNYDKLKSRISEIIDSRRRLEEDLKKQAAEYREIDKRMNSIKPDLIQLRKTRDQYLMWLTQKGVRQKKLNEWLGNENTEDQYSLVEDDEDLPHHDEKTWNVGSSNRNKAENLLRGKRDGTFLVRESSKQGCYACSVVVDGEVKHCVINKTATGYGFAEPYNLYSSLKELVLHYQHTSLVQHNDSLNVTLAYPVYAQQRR
Chain of PI3K p110 beta/p85 alpha (P42338 whole entry): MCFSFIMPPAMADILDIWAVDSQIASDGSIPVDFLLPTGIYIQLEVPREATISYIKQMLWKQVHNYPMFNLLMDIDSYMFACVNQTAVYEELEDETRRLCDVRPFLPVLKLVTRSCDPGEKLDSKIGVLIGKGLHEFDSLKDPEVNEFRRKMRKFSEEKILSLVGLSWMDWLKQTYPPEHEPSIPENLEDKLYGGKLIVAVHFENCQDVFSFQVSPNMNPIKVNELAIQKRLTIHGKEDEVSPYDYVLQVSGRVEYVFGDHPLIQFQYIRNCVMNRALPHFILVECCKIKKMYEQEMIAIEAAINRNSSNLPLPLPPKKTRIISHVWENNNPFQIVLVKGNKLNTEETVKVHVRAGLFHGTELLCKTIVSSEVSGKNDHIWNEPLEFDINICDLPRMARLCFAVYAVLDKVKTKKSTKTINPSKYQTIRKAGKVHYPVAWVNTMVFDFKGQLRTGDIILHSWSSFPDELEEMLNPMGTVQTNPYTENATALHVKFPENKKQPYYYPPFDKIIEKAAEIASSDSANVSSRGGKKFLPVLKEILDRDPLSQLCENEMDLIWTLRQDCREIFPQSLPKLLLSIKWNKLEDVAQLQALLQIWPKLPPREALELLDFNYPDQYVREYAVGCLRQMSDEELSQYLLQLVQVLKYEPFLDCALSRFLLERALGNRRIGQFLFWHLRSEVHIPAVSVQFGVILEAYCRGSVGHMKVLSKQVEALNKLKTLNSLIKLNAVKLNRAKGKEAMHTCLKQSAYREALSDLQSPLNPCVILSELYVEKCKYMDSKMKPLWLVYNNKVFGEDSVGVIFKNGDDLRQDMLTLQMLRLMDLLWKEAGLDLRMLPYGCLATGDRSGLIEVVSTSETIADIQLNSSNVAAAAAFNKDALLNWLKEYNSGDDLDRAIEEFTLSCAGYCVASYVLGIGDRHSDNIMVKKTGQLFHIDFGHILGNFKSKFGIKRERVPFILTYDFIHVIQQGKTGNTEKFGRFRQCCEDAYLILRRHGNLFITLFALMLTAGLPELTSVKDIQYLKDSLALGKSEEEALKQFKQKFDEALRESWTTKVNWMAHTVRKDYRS
Chain of PI3-kinase p110-delta/p85-alpha (P27986 whole entry): as the sequence (P27986 whole entry) above
Chain of PI3-kinase p110-delta/p85-alpha (O00329 whole entry): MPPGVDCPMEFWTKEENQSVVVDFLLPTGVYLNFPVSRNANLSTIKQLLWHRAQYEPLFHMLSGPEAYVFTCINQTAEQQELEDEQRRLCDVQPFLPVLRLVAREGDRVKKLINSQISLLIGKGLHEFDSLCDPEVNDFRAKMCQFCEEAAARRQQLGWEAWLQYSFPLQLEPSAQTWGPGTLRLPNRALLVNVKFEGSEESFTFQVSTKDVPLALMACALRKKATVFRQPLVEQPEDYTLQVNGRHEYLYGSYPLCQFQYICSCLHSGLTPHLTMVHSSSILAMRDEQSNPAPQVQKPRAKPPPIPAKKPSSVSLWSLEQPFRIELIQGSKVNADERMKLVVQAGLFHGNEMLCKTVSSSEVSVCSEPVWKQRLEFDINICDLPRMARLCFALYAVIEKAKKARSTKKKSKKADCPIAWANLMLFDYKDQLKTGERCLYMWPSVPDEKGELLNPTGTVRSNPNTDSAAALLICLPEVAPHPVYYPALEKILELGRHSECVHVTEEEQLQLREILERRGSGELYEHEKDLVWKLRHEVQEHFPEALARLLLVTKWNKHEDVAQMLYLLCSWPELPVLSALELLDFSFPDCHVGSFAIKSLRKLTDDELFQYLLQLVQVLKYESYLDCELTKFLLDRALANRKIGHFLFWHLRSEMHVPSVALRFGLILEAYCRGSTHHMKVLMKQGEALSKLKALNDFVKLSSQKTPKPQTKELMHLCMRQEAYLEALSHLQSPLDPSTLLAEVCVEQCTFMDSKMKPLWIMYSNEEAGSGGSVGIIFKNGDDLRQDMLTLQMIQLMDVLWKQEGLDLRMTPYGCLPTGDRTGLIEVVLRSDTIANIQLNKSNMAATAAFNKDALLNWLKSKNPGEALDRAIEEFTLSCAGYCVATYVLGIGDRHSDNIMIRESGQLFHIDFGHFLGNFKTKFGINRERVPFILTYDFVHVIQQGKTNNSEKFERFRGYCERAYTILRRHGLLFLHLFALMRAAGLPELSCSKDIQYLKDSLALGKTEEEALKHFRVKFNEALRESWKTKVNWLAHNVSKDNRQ

For `COC(=O)Nc1cc(C(F)(F)F)c(-c2nc(N3CCOCC3)c3cc(CN4CCN(S(C)(=O)=O)CC4)cn3n2)cn1` [RISOVALISIB], the IC50 in data set [1] is 8.4 nM; in [2] it was greater than 10000 nM; in data set [4], less than 1000 nM; in data set [7] it was less than 1000 nM; in data set [10] it was 598 nM; in data set [17], 78.7 nM. In addition, the values for the IC50 in data set [18], in data set [20] and in data set [21] were 225 nM, greater than 40000 nM and 17.1 nM, respectively. For the same molecule, the results for the Ratio IC50 in data set [3] and in [11] were 101 and 38, respectively. Moreover, the CLint scaled in data set [5] is 39.5 mL/min/kg; in data set [13], 16.9 mL/min/kg; in data set [16] it was 29 mL/min/kg. Also, the figures for the Activity result in data set [6], in data set [12] and in data set [14] were “Non-Toxic”, 37% and 67.4%, respectively. In data set [8], the inhibition result is “Dose-dependent effect”. Besides, the inhibition entry in data set [9], in data set [19] and in data set [22] was “Active” throughout. For the same molecule, the half-life in data set [15] was 2.46 h.
